Measured values: ChEMBL document CHEMBL1240389, “In vitro and in vivo activities of the novel anticytomegalovirus compound AIC246” (Antimicrob Agents Chemother, 2010)
pEC50: −log10 of the molar value. The source made the active and inactive calls. The calls are words filed in the database; no cut-off is given here.

Assays:
[1] = system: Human herpesvirus 5 strain AD169; test: Antiviral activity against ganciclovir-resistant human cytomegalovirus AD169 UL97 M460I infected in NHDF assessed as inhibition of virus-induced cytopathic effect after 6 to 7 days by giemsa staining; assay type: functional, organism-based; details: Human betaherpesvirus 5, UL97 M460I
Summary of the method: (§1)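 NHDF cells (1 × 10⁴/well) mixed with cell-free virus (MOI 0.03) or with infected-cell suspension (MOI 0.001 to 0.002). Compound was added from DMSO stocks in 2-fold serial dilutions, final 250 to 0.00005 μM, in duplicates. Plates were incubated 6 to 7 days at 37°C or until 100% CPE in virus control, then fixed and stained with Giemsa/formalin and scored microscopically. EC₅₀ is 50% CPE inhibition versus untreated infected control.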

Human betaherpesvirus 5 [2] = test: Antiviral activity against 0.1 MOI human cytomegalovirus AD169 infected in NHDF after 7 days by GFP-based fluorescent reduction assay; assay type: functional, organism-based; details: Human betaherpesvirus 5, AD169, NHDF, 168 h
Summary of the method: (§2)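 NHDF cells (1.5 × 10⁴/well) infected with GFP-expressing HCMV AD169 at the stated MOI (range 0.003 to 1 tested). After adsorption the inoculum was replaced, and compound was added in 3-fold serial dilutions, each at least in duplicate. Cells were incubated 7 days at 37°C, then GFP units were read by CCD camera in PBS. EC₅₀ was taken as the % GFPU reduction versus no-drug control. At least triplicate experiments.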

Human betaherpesvirus 5 [3] = test: Antiviral activity against human cytomegalovirus AD169 infected in NHDF after 7 days by GFP-based fluorescent reduction assay; assay type: functional, organism-based; details: Human betaherpesvirus 5, AD169, NHDF, 168 h
Summary of the method: (§3)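 Incubated 7 days at 37°C, medium swapped for PBS, GFP units read by CCD-camera fluorescence imager. EC50/EC90 from % GFPU reduction versus untreated infected wells by nonlinear regression; at least triplicate experiments.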

Human betaherpesvirus 5 [4] = test: Antiviral activity against 0.3 MOI human cytomegalovirus AD169 infected in NHDF after 7 days by GFP-based fluorescent reduction assay; assay type: functional, organism-based; details: Human betaherpesvirus 5, AD169, NHDF, 168 h; summary of the method: as §2
Human betaherpesvirus 5 [5] = test: Antiviral activity against human cytomegalovirus AD169 infected in NHDF assessed as inhibition of virus replication at 20 uM after 96 hrs by fluorescence assay; assay type: functional, organism-based
Human betaherpesvirus 5 [6] = test: Antiviral activity against 0.003 MOI human cytomegalovirus AD169 infected in NHDF after 7 days by GFP-based fluorescent reduction assay; assay type: functional, organism-based; details: Human betaherpesvirus 5, AD169, NHDF, 168 h; summary of the method: as §2
Human betaherpesvirus 5 [7] = test: Antiviral activity against ganciclovir-resistant human cytomegalovirus isolate 1947R infected in NHDF assessed as inhibition of virus-induced cytopathic effect after 6 to 7 days by giemsa staining; assay type: functional, organism-based; details: Human betaherpesvirus 5, isolate 1947R
Summary of the method: (§4)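 Cell-associated virus (infected NHDF cells) used as inoculum, at MOI 0.001 to 0.002, mixed with uninfected NHDF (1 × 10⁴ to 3 × 10⁴ cells/well). Compound was added in 2-fold serial dilutions, final 250 to 0.00005 μM, in duplicates. Incubation was 6 to 7 days at 37°C, followed by Giemsa/formalin staining and visual CPE scoring. EC₅₀ is 50% CPE inhibition versus untreated infected control; at least two independent experiments.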

Human betaherpesvirus 5 [8] = test: Antiviral activity against human cytomegalovirus infected in NHLF after 7 days by GFP-based fluorescent reduction assay; assay type: functional, organism-based; details: Human betaherpesvirus 5, 168 h
Summary of the method: (§5)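 Fibroblasts of the stated type (1.5 × 10⁴/well) infected with GFP-expressing recombinant AD169 (HCMV-GFP MOI 0.1 or RV-HG MOI 0.2 to 0.5). After adsorption the inoculum was replaced, with 3-fold serial compound dilutions at least in duplicate, and 7 days at 37°C. GFP units were read by CCD camera in PBS. EC₅₀ was derived from GFPU reduction versus untreated infected wells; at least triplicate runs.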

Human betaherpesvirus 5 [9] = test: Antiviral activity against human cytomegalovirus infected in human HS27 cells after 7 days by GFP-based fluorescent reduction assay; assay type: functional, organism-based; details: Human betaherpesvirus 5, HS27, 168 h
Summary of the method: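 GFP reduction assay run in HS27 foreskin fibroblasts instead of NHDF, infected with AD169-GFP; compounds in 3-fold serial dilutions, 7 days at 37°C, GFP units read by camera-based fluorescence detector after PBS exchange. EC50 from % GFPU reduction versus drug-free infected control; at least triplicate experiments.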

Human betaherpesvirus 5 [10] = test: Antiviral activity against 0.01 MOI human cytomegalovirus AD169 infected in NHDF after 7 days by GFP-based fluorescent reduction assay; details: Human betaherpesvirus 5, AD169, NHDF, 168 h
Human betaherpesvirus 5 [11] = test: Antiviral activity against human cytomegalovirus isolate 472 infected in NHDF assessed as inhibition of virus-induced cytopathic effect after 6 to 7 days by giemsa staining; assay type: functional, organism-based; details: Human betaherpesvirus 5, isolate 472, NHDF; summary of the method: as §1
Human betaherpesvirus 5 [12] = test: Antiviral activity against human cytomegalovirus isolate E16415S infected in NHDF assessed as inhibition of virus-induced cytopathic effect after 6 to 7 days by giemsa staining; assay type: functional, organism-based; details: Human betaherpesvirus 5, isolate E16415S; summary of the method: as §4
Human betaherpesvirus 5 [13] = test: Antiviral activity against human cytomegalovirus Davis infected in NHDF assessed as inhibition of virus-induced cytopathic effect after 6 to 7 days by giemsa staining; assay type: functional, organism-based; details: Human betaherpesvirus 5, Davis; summary of the method: as §1
Human betaherpesvirus 5 [14] = test: Antiviral activity against human cytomegalovirus AD169 infected in NHDF assessed as inhibition of virus replication at 50 nM measured after 24 to 72 hrs of compound wash by fluorescence assay; assay type: functional, organism-based
Human betaherpesvirus 5 [15] = test: Antiviral activity against human cytomegalovirus AD169 infected in NHDF assessed as inhibition of virus-induced cytopathic effect after 6 to 7 days by giemsa staining; assay type: functional, organism-based; details: Human betaherpesvirus 5, AD169, NHDF; summary of the method: as §1
Human betaherpesvirus 5 [16] = test: Antiviral activity against human cytomegalovirus infected in NHDF after 7 days by GFP-based fluorescent reduction assay; assay type: functional, organism-based; details: Human betaherpesvirus 5, NHDF, 168 h; summary of the method: as §5
Human betaherpesvirus 5 [17] = test: Antiviral activity against 0.03 MOI human cytomegalovirus AD169 infected in NHDF after 7 days by GFP-based fluorescent reduction assay; assay type: functional, organism-based; details: Human betaherpesvirus 5, AD169, NHDF, 168 h; summary of the method: as §2
Human betaherpesvirus 5 [18] = test: Antiviral activity against ganciclovir-resistant human cytomegalovirus isolate E17251S infected in NHDF assessed as inhibition of virus-induced cytopathic effect after 6 to 7 days by giemsa staining; assay type: functional, organism-based; details: Human betaherpesvirus 5, isolate E17251S; summary of the method: as §4
Human betaherpesvirus 5 [19] = test: Antiviral activity against human cytomegalovirus RV-HG infected in NHDF after 7 days by GFP-based fluorescent reduction assay; assay type: functional, organism-based; details: Human betaherpesvirus 5, RV-HG, 168 h; summary of the method: as §3
Human betaherpesvirus 5 [20] = test: Antiviral activity against 1 MOI human cytomegalovirus AD169 infected in NHDF after 7 days by GFP-based fluorescent reduction assay; assay type: functional, organism-based; details: Human betaherpesvirus 5, AD169, NHDF, 168 h
Summary of the method: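 NHDF cells (1.5 × 10⁴/well) infected with GFP-expressing HCMV AD169 at increasing MOI (0.003 to 1); after adsorption inoculum replaced, compound added in serial 3-fold dilutions, at least duplicate. 7 days at 37°C, medium swapped for PBS, GFP units read by CCD camera. EC₅₀ = 50% GFPU reduction versus no-drug virus control by nonlinear regression; at least triplicate experiments.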

Human betaherpesvirus 5 [21] = test: Antiviral activity against human cytomegalovirus AD169 infected in NHDF at 20 uM treated after 33 hrs postinfection measured after 7 days by GFP-based fluorescent reduction assay; assay type: functional, organism-based
Human betaherpesvirus 5 [22] = test: Antiviral activity against human cytomegalovirus AD169 infected in NHDF at 10 times EC50 treated postinfection and measured after 7 days by GFP-based fluorescent reduction assay
Human betaherpesvirus 5 [23] = test: Antiviral activity against human cytomegalovirus infected in HEL299 cells after 7 days by GFP-based fluorescent reduction assay; assay type: functional, organism-based; details: Human betaherpesvirus 5, HEL 299, 168 h; summary of the method: as §5

## Nc1nc2c(ncn2COC(CO)CO)c(=O)[nH]1 [GANCICLOVIR]
[1]
  pEC50: 4.92
Human betaherpesvirus 5 [2]
  pEC50: 5.66
Human betaherpesvirus 5 [3]
  pEC50: 5.76
  EC90: 10700 nM
Human betaherpesvirus 5 [4]
  pEC50: 5.19
Human betaherpesvirus 5 [5]
  Activity: Active
Human betaherpesvirus 5 [6]
  pEC50: 6.00
Human betaherpesvirus 5 [7]
  pEC50: 4.82
Human betaherpesvirus 5 [8]
  pEC50: 5.68
Human betaherpesvirus 5 [9]
  pEC50: 6.49
Human betaherpesvirus 5 [10]
  pEC50: 6.17
Human betaherpesvirus 5 [11]
  pEC50: 5.30
Human betaherpesvirus 5 [12]
  pEC50: 5.96
Human betaherpesvirus 5 [13]
  pEC50: 5.57
Human betaherpesvirus 5 [14]
  Activity: Active
Human betaherpesvirus 5 [15]
  pEC50: 5.37
Human betaherpesvirus 5 [16]
  pEC50: 5.72
Human betaherpesvirus 5 [17]
  pEC50: 5.76
Human betaherpesvirus 5 [18]
  pEC50: 4.85
Human betaherpesvirus 5 [19]
  pEC50: 5.63
  EC90: 18300 nM
Human betaherpesvirus 5 [20]
  pEC50: 5.28
Human betaherpesvirus 5 [21]
  Activity: Active
Human betaherpesvirus 5 [22]
  Activity: Active
Human betaherpesvirus 5 [23]
  pEC50: 5.62
